Here are results for 45 molecules from ChEMBL document CHEMBL1134940, “Highly potent non-peptidic inhibitors of the HCV NS3/NS4A serine protease” (Bioorg Med Chem Lett, 2002).

What all share (assay type): protein-complex assay, Hepacivirus hominis
The target of test [1] is T1, Hepatitis C virus serine protease, NS3/NS4A (Hepatitis C virus, UniProt A3EZI9+D2K2A8). The test is described as follows: Inhibition of HCV serine protease NS3/NS4A in the presence of EDTA. The procedure, abridged:
(§1)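 No Zn(II) added; EDTA included. Inhibitor at varying concentrations preincubated 30 min at room temperature (21–24 °C). Reaction started with the quenched-fluorescence substrate Ac-DED(Edans)EE-Abu[COO]-ASK(Dabcyl)-CONH₂.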

Test [2] has as its target T1, Hepatitis C virus serine protease, NS3/NS4A. The test is described as follows: Inhibition of HCV serine protease NS3/NS4A in the presence of Zn. The procedure, abridged:
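Same setup run with ZnCl₂ added instead of EDTA. NS3 protease construct (first 183 residues; 12 nM active sites) plus the 17-residue NS4A surrogate peptide. Inhibitor at several concentrations preincubated 30 min at 21–24 °C. The Edans/Dabcyl quenched-fluorescence depsipeptide substrate was then added to start the reaction.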

The target is the same in test [3]. The test is described as follows: Inhibition of HCV serine protease NS3/NS4A in the presence of EDTA. In a few lines:
as §1

T1 sequence (D2K2A8 whole entry): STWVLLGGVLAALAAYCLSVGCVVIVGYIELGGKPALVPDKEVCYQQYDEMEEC
T1 sequence (A3EZI9 whole entry): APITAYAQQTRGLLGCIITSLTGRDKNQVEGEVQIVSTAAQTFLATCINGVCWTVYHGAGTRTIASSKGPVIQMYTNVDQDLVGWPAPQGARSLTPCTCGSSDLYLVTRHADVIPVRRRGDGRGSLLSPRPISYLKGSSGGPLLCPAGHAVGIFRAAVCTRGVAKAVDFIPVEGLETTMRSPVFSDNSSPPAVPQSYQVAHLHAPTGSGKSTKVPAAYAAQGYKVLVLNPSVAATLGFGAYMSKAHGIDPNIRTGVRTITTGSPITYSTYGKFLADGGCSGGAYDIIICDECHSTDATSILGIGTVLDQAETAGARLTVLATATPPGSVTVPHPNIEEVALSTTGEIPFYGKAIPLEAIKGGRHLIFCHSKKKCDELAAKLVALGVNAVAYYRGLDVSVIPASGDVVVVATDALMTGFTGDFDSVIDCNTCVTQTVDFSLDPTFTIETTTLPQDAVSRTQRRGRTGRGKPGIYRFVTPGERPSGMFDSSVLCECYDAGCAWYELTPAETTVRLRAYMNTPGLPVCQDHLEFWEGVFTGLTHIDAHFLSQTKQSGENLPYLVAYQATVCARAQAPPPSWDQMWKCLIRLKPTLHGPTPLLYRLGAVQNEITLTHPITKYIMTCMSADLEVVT

As for `Cn1c(C(F)(F)c2nc3c(F)cc(F)cc3[nH]2)nc2ccc(C(=O)NC(CP(=O)(O)O)C(=O)O)cc21` (centres undefined), the inhibition constant (Ki) in test [1] came out at 25 µM; in test [2], 1.4 µM.
For the molecule `Cn1c(Cc2nc3cc(C(N)=O)ccc3[nH]2)nc2ccc(C(=O)NC(CP(=O)(O)O)C(=O)O)cc21` (centres undefined), the results for the inhibition constant Ki in test [1] and in test [2] were 170 µM and 0.2 µM, respectively.
Regarding `CC(c1ncc[nH]1)c1nc2ccc(C(=O)NC(CP(=O)(O)O)C(=O)O)cc2n1C` (centres undefined), the Ki in test [3] was determined as 110 µM; in test [2], 83 µM.
For the molecule `CC(=O)NCc1nc2ccc(C(=O)NC(CP(=O)(O)O)C(=O)O)cc2n1C` (centres undefined), the Ki in test [3] was 150 µM; in test [2], 32 µM.
`Cn1c(C(F)(F)c2nc3ccc(C(=O)NC(CP(=O)(O)O)C(=O)O)cc3[nH]2)nc2ccc(C(=O)NC(CP(=O)(O)O)C(=O)O)cc21` (centres undefined): the inhibition constant (Ki) in test [1] stood at 15 µM; in test [2], 0.073 µM.
In the case of `Cn1c(C(F)c2nc3ccccc3[nH]2)nc2ccc(C(=O)NC(CP(=O)(O)O)C(=O)O)cc21` (centres undefined), the results for the Ki in test [1] and in test [2] were 37 µM and 0.47 µM, respectively.
Taken in the same sequence, the figures for `CC(C)(C)Cn1c(Cc2nc3ccccc3[nH]2)nc2ccc(C(=O)NC(CP(=O)(O)O)C(=O)O)cc21` (centres undefined) were > 300 µM and 0.61 µM.
In the case of `Cc1cccc2[nH]c(C(F)(F)c3nc4ccc(C(=O)NC(CP(=O)(O)O)C(=O)O)cc4n3C)nc12` (centres undefined), the Ki in test [1] was found to be 66 µM; in test [2] it was 21 µM.
For `Cn1c(Cc2nc3c(F)cc(F)cc3[nH]2)nc2ccc(C(=O)NC(CP(=O)(O)O)C(=O)O)cc21` (centres undefined), the Ki in test [3] came to 58 µM; in test [2] it was 0.24 µM.
Consider `Cn1c(C(F)(F)c2nc3ccc(Cl)cc3[nH]2)nc2ccc(C(=O)NC(CP(=O)(O)O)C(=O)O)cc21` (centres undefined), for which the inhibition constant Ki amounted to 38 µM in test [1] and 2.4 µM in test [2].
On to `Cn1c(Cc2nc3ccc(C(=O)NC(CP(=O)(O)O)C(=O)O)cc3[nH]2)nc2ccc(C(=O)NC(CP(=O)(O)O)C(=O)O)cc21` (centres undefined), for which the Ki in test [1] turned out to be 21 µM; in test [2], 0.1 µM.
Taken in the same sequence, the figures for `Cn1c(Cc2nc3c(F)cc(F)c(F)c3[nH]2)nc2ccc(C(=O)NC(CP(=O)(O)O)C(=O)O)cc21` (centres undefined) were 22 µM and 0.35 µM.
Regarding `Cn1c(Cc2nc3cc(F)c(F)cc3[nH]2)nc2ccc(C(=O)NC(CP(=O)(O)O)C(=O)O)cc21` (centres undefined), the Ki came out at 25 µM in test [3] and 0.21 µM in test [2].
For `Cc1ccc2nc(Cc3nc4ccc(C(=O)NC(CP(=O)(O)O)C(=O)O)cc4n3C)[nH]c2c1` (centres undefined), the Ki in test [1] was 98 µM; in test [2], 0.24 µM.
Consider `CC(c1nc2ccc(C(N)=O)cc2[nH]1)c1nc2cc(C(=O)C(CP(=O)(O)O)C(=O)O)ccc2n1C` (centres undefined), for which the inhibition constant Ki in test [3] and in test [2] was > 300 µM each time.
Consider `Cn1c(Cc2nc3ccc(Cl)cc3[nH]2)nc2ccc(C(=O)NC(CP(=O)(O)O)C(=O)O)cc21` (centres undefined), for which the inhibition constant (Ki) was 130 µM in test [3] and 0.38 µM in test [2].
Regarding `Cn1c(C(F)(F)c2nc3ccccc3[nH]2)nc2ccc(C(=O)NC(CP(=O)(O)O)C(=O)NC(CP(=O)(O)O)C(=O)O)cc21` (centres undefined), the figures for the inhibitory constant (Ki) in test [1] and in test [2] were 19.6 µM and 0.82 µM, respectively.
Regarding `Cc1cccc2[nH]c(Cc3nc4ccc(C(=O)NC(CP(=O)(O)O)C(=O)O)cc4n3C)nc12` (centres undefined), the Ki in test [1] was > 300 µM; in test [2], 10 µM.
In the same order, the values of `O=C(NC(CP(=O)(O)O)C(=O)O)c1ccc2nc(Cc3nc4ccccc4[nH]3)n(CC3CC3)c2c1` (centres undefined) are 140 µM and 0.14 µM.
In the same order, the values of `Cn1c(C(F)(F)c2nc3ccc(C(=O)NC(CP(=O)(O)O)C(=O)O)cc3[nH]2)nc2ccc(C(=O)NC(CP(=O)(O)O)C(=O)NC(CP(=O)(O)O)C(=O)O)cc21` (centres undefined) are 1 µM and 0.027 µM.
Regarding `Cn1c(Cc2nc3cc(F)ccc3[nH]2)nc2ccc(C(=O)NC(CP(=O)(O)O)C(=O)O)cc21` (centres undefined), the values for the Ki in test [3] and in test [2] were 95 µM and 0.28 µM, respectively.
In the same order, the values of `Cn1c(Cc2nc3ccc(C(N)=O)cc3[nH]2)nc2ccc(C(=O)NCC(=O)O)cc21` are > 300 µM and 68 µM.
With `Cn1c(C(F)(F)c2nc3ccccc3[nH]2)nc2ccc(C(=O)NC(CP(=O)(O)O)C(=O)O)cc21` (centres undefined), in test [1], the inhibitory constant (Ki) worked out at 1.1 µM.
Take `Cn1c(Cc2nc3ccc(C(=O)NC(CP(=O)(O)O)C(=O)O)cc3n2C)nc2ccccc21` (centres undefined): the inhibition constant (Ki) in test [3] is 140 µM; in test [2], 3.8 µM.
With `Cn1c(Cc2nc3c(F)c(F)c(F)c(F)c3[nH]2)nc2ccc(C(=O)NC(CP(=O)(O)O)C(=O)O)cc21` (centres undefined), the inhibitory constant (Ki) stood at 17 µM in test [1] and 0.28 µM in test [2].
Turning to `Cn1c(Cc2nc3cc(C(F)(F)F)ccc3[nH]2)nc2ccc(C(=O)NC(CP(=O)(O)O)C(=O)O)cc21` (centres undefined), the values for the Ki in test [3] and in test [2] were 70 µM and 0.41 µM, respectively.
In the same order, the values of `CC(c1nc2ccccc2[nH]1)c1nc2ccc(C(=O)NC(CP(=O)(O)O)C(=O)O)cc2n1C` (centres undefined) are 215 µM and 0.23 µM.
Regarding `CC(C)CCn1c(Cc2nc3ccccc3[nH]2)nc2ccc(C(=O)NC(CP(=O)(O)O)C(=O)O)cc21` (centres undefined), the Ki in test [1] is > 300 µM; in test [2], 0.87 µM.
In the same order, the values of `Cn1c(C(F)(F)c2nc3cc(F)c(F)cc3[nH]2)nc2ccc(C(=O)NC(CP(=O)(O)O)C(=O)O)cc21` (centres undefined) are 15 µM and 4 µM.
In the same order, the values of `Cn1c(C(F)(F)c2nc3c(F)c(F)cc(F)c3[nH]2)nc2ccc(C(=O)NC(CP(=O)(O)O)C(=O)O)cc21` (centres undefined) are 12 µM and 2.9 µM.
Take `COP(=O)(O)CC(NC(=O)c1ccc2nc(Cc3nc4ccc(C(N)=O)cc4[nH]3)n(C)c2c1)C(=O)O` (centres undefined): the inhibition constant Ki came to 38.1 µM in test [3] and 1.36 µM in test [2].
Regarding `Cn1c(C(F)(F)c2nc3ccc(C(N)=O)cc3[nH]2)nc2ccc(C(=O)NC(CP(=O)(O)O)C(=O)O)cc21` (centres undefined), the Ki in test [1] is 74 µM; in test [2], 1.2 µM.
Taken in the same sequence, the figures for `Cn1c(Cc2nc3ccc(O)cc3[nH]2)nc2ccc(C(=O)NC(CP(=O)(O)O)C(=O)O)cc21` (centres undefined) were 250 µM and 0.19 µM.
Consider `COc1ccc2nc(Cc3nc4ccc(C(=O)NC(CP(=O)(O)O)C(=O)O)cc4n3C)[nH]c2c1` (centres undefined), for which the figures for the Ki in test [1] and in test [2] were 187 µM and 0.2 µM, respectively.
In the same order, the values of `CC(C)n1c(Cc2nc3ccccc3[nH]2)nc2ccc(C(=O)NC(CP(=O)(O)O)C(=O)O)cc21` (centres undefined) are > 300 µM and 12 µM.
Taken in the same sequence, the figures for `COC(=O)C(CP(=O)(O)O)NC(=O)c1ccc2[nH]c(C(F)(F)c3nc4ccc(C(=O)NC(CP(=O)(O)O)C(=O)OC)cc4n3C)nc2c1` (centres undefined) were 32 µM and 0.277 µM.
Taken in the same sequence, the figures for `Cn1c(Cc2nc3c(F)c(F)ccc3[nH]2)nc2ccc(C(=O)NC(CP(=O)(O)O)C(=O)O)cc21` (centres undefined) were 140 µM and 0.27 µM.
Consider `CC(c1nc2ccccc2[nH]1)c1nc2cccc(C(=O)NC(CP(=O)(O)O)C(=O)O)c2n1C` (centres undefined), for which the results for the Ki in test [3] and in test [2] were 181 µM and 1.2 µM, respectively.
On to `Cn1c(Cc2nc3c(F)c(F)c(F)cc3[nH]2)nc2ccc(C(=O)NC(CP(=O)(O)O)C(=O)O)cc21` (centres undefined), for which the inhibitory constant (Ki) in test [1] turned out to be 21 µM; in test [2] it was 0.2 µM.
Taken in the same sequence, the figures for `CC(C)Cn1c(Cc2nc3ccccc3[nH]2)nc2ccc(C(=O)NC(CP(=O)(O)O)C(=O)O)cc21` (centres undefined) were > 300 µM and 0.37 µM.
In the same order, the values of `Cn1c(C(F)c2nc3c(F)c(F)cc(F)c3[nH]2)nc2ccc(C(=O)NC(CP(=O)(O)O)C(=O)O)cc21` (centres undefined) are 72 µM and 0.55 µM.
Taken in the same sequence, the figures for `COc1cccc2[nH]c(Cc3nc4ccc(C(=O)NC(CP(=O)(O)O)C(=O)O)cc4n3C)nc12` (centres undefined) were 24 µM and 0.49 µM.
Regarding `Cn1c(C(F)(F)c2nc3cc(F)ccc3[nH]2)nc2ccc(C(=O)NC(CP(=O)(O)O)C(=O)O)cc21` (centres undefined), the figures for the inhibition constant Ki in test [1] and in test [2] were 55 µM and 1.3 µM, respectively.
In the same order, the values of `Cn1c(Cc2nc3ccccc3[nH]2)nc2ccc(C(=O)NC(CP(=O)(O)O)C(=O)O)cc21` (centres undefined) are > 300 µM and 0.45 µM.
In the same order, the values of `Cn1c(C(F)c2nc3c(F)cc(F)cc3[nH]2)nc2ccc(C(=O)NC(CP(=O)(O)O)C(=O)O)cc21` (centres undefined) are 91 µM and 0.66 µM.
